According to ChEMBL document CHEMBL4382268, “Glycyrrhetinic acid derivatives containing aminophosphonate ester species as multidrug resistance reversers that block the NF-κB pathway and cell proliferation” (Bioorg Med Chem Lett, 2018):

Legend:
[1] = Growth inhibition of cisplatin-resistant human SKOV3/DDP cells after 48 hrs by MTT assay; type: functional; settings: SK-OV-3, 48 h
In short: (§1)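 MTT growth inhibition in the paired ovarian lines, cisplatin-sensitive SK-OV-3 and cisplatin-resistant SK-OV-3/CDDP. IC50 given as mean ± S.D. of three separate experiments, each in triplicate.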

[2] = test system: MG-63; assay: Antiproliferative activity against human MG63 cells after 48 hrs by MTT assay; type: functional, cell-based; settings: MG-63, 48 h
In short: (§2)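 MTT read-out of antiproliferative activity across cancer lines HepG-2, NCI-H460, MGC-803, A549 and MG-63 and normal liver line HL-7702. IC50 given as mean ± S.D. of three separate experiments, each run in triplicate.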

[3] = test system: L02; assay: Antiproliferative activity against human HL-7702 cells after 48 hrs by MTT assay; type: functional, cell-based; settings: L02, 48 h; in short: as §2
[4] = test system: MGC-803; assay: Antiproliferative activity against human MGC803 cells after 48 hrs by MTT assay; type: functional, cell-based; settings: MGC-803, 48 h; in short: as §2
[5] = test system: A549; assay: Antiproliferative activity against human A549 cells after 48 hrs by MTT assay; type: functional, cell-based; settings: A549, 48 h; in short: as §2
[6] = test system: SK-OV-3; assay: Growth inhibition of cisplatin sensitive human SKOV3 cells after 48 hrs by MTT assay; type: functional, cell-based; settings: SK-OV-3, 48 h; in short: as §1
[7] = Inhibition of TNF-alpha induced NF-kappaB activation in human A549 cells after 7 hrs by Bright-Glo luciferase reporter gene assay; type: cell-based
In short: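 A549 cells transiently cotransfected with an NF-κB-Luc reporter and stimulated with TNF-α. Luciferase read-out of inhibition gives IC50, the mean of at least three independent experiments each with triplicates.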

[8] = Selectivity ratio of IC50 for cisplatin-resistant human SKOV3/DDP cells to IC50 for cisplatin sensitive human SKOV3 cells; type: functional
In short: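 IC50 determined in resistant SK-OV-3/CDDP cells divided by IC50 in parental SK-OV-3 cells. Each IC50 by MTT, three separate experiments each in triplicate.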

[9] = test system: HepG2; assay: Antiproliferative activity against human HepG2 cells after 48 hrs by MTT assay; type: functional, cell-based; settings: HepG2, 48 h; in short: as §2
[10] = test system: NCI-H460; assay: Antiproliferative activity against human NCI-H460 cells after 48 hrs by MTT assay; type: functional, cell-based; settings: NCI-H460, 48 h; in short: as §2
[11] = Homo sapiens, A549, 7 h, read-out: IC50

SMILES	IC50 [4]	IC50 [5]	IC50 [6]	IC50 [7, 11]	IC50 [9]	IC50 [10]	IC50 ([7]; a549)	IC50 [1]	IC50 [2]	IC50 [3]	Ratio IC50 [8]
CC1(C)[C@@H](O)CC[C@]2(C)[C@H]3C(=O)C=C4[C@@H]5C[C@@](C)(C(=O)O)CC[C@]5(C)CC[C@@]4(C)[C@]3(C)CC[C@@H]12 [ENOXOLONE]	> 50 µM	36.1 µM	45.6 µM	> 30 µM	44.5 µM	37.6 µM		49.4 µM	> 50 µM	> 50 µM	1.08
CCOP(=O)(OCC)C(Nc1ccc(CC(=O)NCCCCNC(=O)[C@@]2(C)CC[C@]3(C)CC[C@]4(C)C(=CC(=O)[C@@H]5[C@@]6(C)CC[C@H](O)C(C)(C)[C@@H]6CC[C@]54C)[C@@H]3C2)cc1)c1cccc(Br)c1 (stereo partly drawn)	> 50 µM	> 50 µM		> 30 µM	> 50 µM	> 50 µM			> 50 µM	> 50 µM	
CCOP(=O)(OCC)C(Nc1ccc(CC(=O)NCCCNC(=O)[C@@]2(C)CC[C@]3(C)CC[C@]4(C)C(=CC(=O)[C@@H]5[C@@]6(C)CC[C@H](O)C(C)(C)[C@@H]6CC[C@]54C)[C@@H]3C2)cc1)c1cccc(Br)c1 (stereo partly drawn)	> 50 µM	> 50 µM			> 50 µM	> 50 µM	Not Active		> 50 µM	> 50 µM	

Compounds with a lower IC50 [4], results first:

IC50 [4]	IC50 [5]	IC50 [6]	IC50 [7, 11]	IC50 [9]	IC50 [10]	IC50 ([7]; a549)	SMILES	IC50 [1]	IC50 [2]	IC50 [3]	Ratio IC50 [8]
21 µM	26.4 µM		27.4 µM	21.3 µM	28.2 µM		CCOP(=O)(OCC)C(Nc1ccc(CC(=O)NCCCCNC(=O)[C@@]2(C)CC[C@]3(C)CC[C@]4(C)C(=CC(=O)[C@@H]5[C@@]6(C)CC[C@H](OC(C)=O)C(C)(C)[C@@H]6CC[C@]54C)[C@@H]3C2)cc1)c1cccc(F)c1 (stereo partly drawn)		22.8 µM	> 50 µM	
18.2 µM	19.3 µM		5.03 µM	19.3 µM	18.8 µM		CCOP(=O)(OCC)C(Nc1ccc(CC(=O)NCCCNC(=O)[C@@]2(C)CC[C@]3(C)CC[C@]4(C)C(=CC(=O)[C@@H]5[C@@]6(C)CC[C@H](OC(C)=O)C(C)(C)[C@@H]6CC[C@]54C)[C@@H]3C2)cc1)c1ccc(OC)cc1 (stereo partly drawn)		19.1 µM	> 50 µM	
16.3 µM	15 µM	10.1 µM	3.01 µM	15.3 µM	14.9 µM		CCOP(=O)(OCC)C(Nc1ccc(CC(=O)NCCCNC(=O)[C@@]2(C)CC[C@]3(C)CC[C@]4(C)C(=CC(=O)[C@@H]5[C@@]6(C)CC[C@H](OC(C)=O)C(C)(C)[C@@H]6CC[C@]54C)[C@@H]3C2)cc1)c1ccc(F)cc1 (stereo partly drawn)	13.4 µM	13.7 µM	> 50 µM	1.32
